Laboratory results from ChEMBL document CHEMBL1255572, “Novel pyrimidines as acid pump antagonists (APAs)” (Bioorg Med Chem Lett, 2010).
pIC50: −log10 of the molar value. Counter-ions that a name gives are not always drawn.

Experiment: Inhibition of H+/K+/ATPase
Outline: (§1)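 Ion-leaky membrane vesicles enriched in H+/K+-ATPase prepared from pig stomach. Lyophilized vesicles in 5 mM Pipes/Tris pH 6.1 preincubated 5 min with compound at various concentrations. K+-containing or K+-free buffer then added, ATP substrate added, and incubated 30 min at 37 °C. Colorimetric reagent stopped the reaction and Pi was read at 620 nm. K+-stimulated activity is the difference between with and without K+. IC50 by Litchfield–Wilcoxon.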

SMILES | pIC50
Cc1nc(Cc2ccc(F)cc2)nc(N2CCc3c(Cl)cccc3C2C)c1C (centres undefined) | 5.70
Cc1ccc2c(c1)CCN(c1nc(C(C)(C)c3ccc(F)cc3)nc(C)c1C)C2C (centres undefined) | 5.75
COc1ccc2c(c1)C(C)N(c1nc(C(=O)c3ccc(F)cc3)nc(C)c1C)CC2 (centres undefined) | 5.95
Cc1nc(Cc2ccc(F)cc2)nc(N2CCc3ccc(F)cc3C2C)c1C (centres undefined) | 5.91
Cc1ccc2c(c1)CCN(c1nc(C(O)c3ccc(F)cc3)nc(C)c1C)C2C (centres undefined) | 5.82
Cc1ccc2c(c1)CCN(c1nc(C3(c4ccc(F)cc4)CC3)nc(C)c1C)C2C (centres undefined) | 5.89
Cc1nc(Cc2ccc(F)cc2)nc(N2CCc3ccc(Cl)cc3C2C)c1C (centres undefined) | 5.79
Cc1ccc2c(c1)CCN(c1nc(C(F)c3ccc(F)cc3)nc(C)c1C)C2C (centres undefined) | 5.95
Cc1ccc2c(c1)CCN(c1nc(C(=O)c3ccc(F)cc3)nc(C)c1C)C2C (centres undefined) | 5.72

Results, then the compound that gave them:

pIC50 | SMILES
7.28 | COc1ccc2c(c1)C(C)N(c1nc(Cc3ccc(F)cc3)nc(C)c1C)CC2 (centres undefined)
6.46 | Cc1nc(Nc2ccc(F)cc2)nc(N2CCc3ccccc3C2C)c1C (centres undefined) [REVAPRAZAN HYDROCHLORIDE]
6.15 | Cc1cccc2c1C(C)N(c1nc(Cc3ccc(F)cc3)nc(C)c1C)CC2 (centres undefined)
6.64 | Cc1ccc2c(c1)CCN(c1nc(Cc3ccc(F)cc3)nc(C)c1C)C2C (centres undefined)
6.03 | Cc1nc(Cc2ccc(F)cc2)nc(N2CCc3cc(Cl)ccc3C2C)c1C (centres undefined)
6.21 | Cc1nc(Cc2ccc(F)cc2)nc(N2CC(C)c3ccccc3C2C)c1C (centres undefined)
6.77 | COc1ccc2c(c1)CCN(c1nc(Cc3ccc(F)cc3)nc(C)c1C)C2C (centres undefined)
6.52 | Cc1ccc2c(c1)C(C)N(c1nc(Cc3ccc(F)cc3)nc(C)c1C)CC2 (centres undefined)

Experiment: Inhibition of H+/K+/ATPase at 4 uM
Outline: as §1

inhibition [%] | SMILES
34.2 | COc1ccc2c(c1)C(C)N(c1nc(C(C)(C)c3ccc(F)cc3)nc(C)c1C)CC2 (centres undefined)
1.4 | COc1ccc2c(c1)C(C)N(c1nc(C3(c4ccc(F)cc4)CC3)nc(C)c1C)CC2 (centres undefined)
